Here are results for one compound from ChEMBL document CHEMBL4152387, “Discovery of a Potent Grp94 Selective Inhibitor with Anti-Inflammatory Efficacy in a Mouse Model of Ulcerative Colitis” (J Med Chem, 2018).

Active and inactive are the calls of the source. The rule behind the calls is not given here.

For data set [1], the target named is T1, Heat shock protein HSP 90-alpha (Homo sapiens, UniProt P07900). Nature of the data set: Inhibition of HSP90alpha in human PANC1 cells assessed as akt degradation at 1 to 5 uM after 36 hrs by Western blot analysis. Type of data set: cell-based. In a few lines: (§1)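 Panc-1 cells treated 36 h; total protein lysate with protease/phosphatase inhibitors; equal protein by BCA on SDS-PAGE, PVDF, Western blot for Hsp70 and Akt, β-actin loading control; AT13387 reference.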
On the technique in general: Immunoblotting shows a protein as a band on a membrane.

The subject of data set [2] is Mus musculus. Kind of data set: Subacute toxicity in C57BL/6 mouse assessed as effect on spleen at 30 to 90 mg/kg, ip qd for 2 weeks by hematoxylin and eosin staining analysis. It is filed as organism-based. Particulars: in vivo, 336 h.
A short description of data set [3]: Binding affinity to dog His-tagged biotinylated GRP94 N41 deletion mutant (69 to 337 residues) expressed in Escherichia coli BL21star (DE3) by biolayer interferometry. More on the design: species or system Canis lupus familiaris. In short, it runs like this:
(§2)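 His-tagged Grp94N biotinylated at one molar ratio in PBS pH 7.4, dialysed overnight, loaded at 400 nM on streptavidin biosensors after 10 min prewetting in PBS, 0.05% BSA, 0.01% Tween-20. Four compound concentrations in this buffer tested; binding recorded at 30 °C by biolayer interferometry.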
(In general: Biolayer interferometry detects binding as a change in optical thickness at a sensor tip.)

Data set [4] concerns Mus musculus. Kind of data set: Anti-inflammatory activity in ip dosed C57BL/6 mouse model of DSS-induced ulcerative colitis assessed reduction in TNFalpha levels in colonic tissues co-administrated once daily with DSS measured on day 7 post dose by ELISA. Type of data set: functional, organism-based. In short, it runs like this:
(§3)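 DSS colitis in male C57BL/6 mice (3% DSS in water, 7 days, ip qd co-dosing, vehicle controls). Serum and colons taken at sacrifice on day 7; colon homogenate supernatants and serum assayed for mouse TNFα and IL-6 by ELISA kits; n = 5 samples per group.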
A general note: ELISA stands for enzyme-linked immunosorbent assay.

A further data set deals with Endoplasmin (Homo sapiens, UniProt P14625). Nature of the data set: Inhibition of GRP94 in human PANC1 cells assessed as down-regulation of integrin alpha2 levels after 36 hrs by Western blot analysis. It is filed as cell-based. In a few lines: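 Panc-1 cells treated 36 h at indicated concentrations; cell surface protein extracted with a membrane-fractionation kit; Western blot for integrin α2 and αL with β-actin loading control, infrared fluorescent secondary detection.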

The test system of data set [5] is Mus musculus. Kind of data set: Anti-inflammatory activity in C57BL/6 mouse model of DSS-induced ulcerative colitis assessed reduction in colonic tissue damage at 10 to 30 mg/kg, ip qd co-administrated with DSS measured on day 7 post dose. Type of data set: functional, organism-based. In a few lines:
(§4)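 Male C57BL/6 mice (20−22 g), n = 8 per group, 3% DSS in drinking water 7 days plus ip qd dosing at 10 or 30 mg/kg; vehicle controls. Sacrificed at day 7, colons collected; colon length measured and H&E-stained colon sections examined.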

In data set [6] the test system is Mus musculus. Nature of the data set: Anti-inflammatory activity in C57BL/6 mouse model of DSS-induced ulcerative colitis assessed mortality at 30 mg/kg, ip qd co-administrated with DSS measured on day 7 post dose. It is filed as functional, organism-based. In a few lines:
(§5)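 Male C57BL/6 mice (20−22 g), randomized, n = 8 per group; 3% DSS (36−50 KD) in drinking water for 7 days, with compound given ip once daily alongside; normal and disease controls received vehicle. Deaths counted at day 7.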

Data set [7] relates to Mus musculus. Kind of data set: Anti-inflammatory activity in ip dosed C57BL/6 mouse model of DSS-induced ulcerative colitis assessed reduction in IL6 levels in serum co-administrated once daily with DSS measured on day 7 post dose by ELISA. Type of data set: functional, organism-based. In short, it runs like this: as §3
Data set [8] has as its system Mus musculus. Kind of data set: Anti-inflammatory activity in C57BL/6 mouse model of DSS-induced ulcerative colitis assessed reduction in p65 expression in colonic tissues at 10 to 30 mg/kg, ip qd co-administrated with DSS measured on day 7 post dose. It is filed as functional, organism-based. In short, it runs like this: (§6)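 DSS colitis in male C57BL/6 mice (3% DSS, 7 days, ip qd 10 or 30 mg/kg, vehicle controls); colons flash-frozen at day 7, homogenized in lysis buffer with protease/phosphatase inhibitors. Equal protein by BCA run on SDS-PAGE, PVDF, 1% BSA block, primary antibodies 37 °C 1 h then 4 °C overnight, DyLight 800 secondary, infrared scan; β-actin loading control.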

Data set [9] concerns Mus musculus. Nature of the data set: Anti-inflammatory activity in C57BL/6 mouse model of DSS-induced ulcerative colitis assessed mortality at 10 mg/kg, ip qd co-administrated with DSS measured on day 7 post dose. It is filed as functional, organism-based. In a few lines:
as §5

Data set [10] has as its system Mus musculus. Nature of the data set: Anti-inflammatory activity in C57BL/6 mouse model of DSS-induced ulcerative colitis assessed reduction in colon shortening at 10 to 30 mg/kg, ip qd co-administrated with DSS measured on day 7 post dose. It is filed as functional, organism-based. In short, it runs like this:
as §4

Data set [11] concerns Mus musculus. Kind of data set: Subacute toxicity in C57BL/6 mouse assessed as effect on kidneys at 30 to 90 mg/kg, ip qd for 2 weeks by hematoxylin and eosin staining analysis. Type of data set: organism-based. Particulars: in vivo, 336 h.
Data set [12] has as its system Mus musculus. Nature of the data set: In-vivo inhibition of HSP90/HSP70 pathway in C57BL/6 mouse model of DSS-induced ulcerative colitis assessed as effect on Akt expression in colonic tissues at 10 to 30 mg/kg, ip qd co-administrated with DSS measured on day 7 post dose. It is filed as organism-based. In short, it runs like this: as §6
Data set [13] concerns Mus musculus. Nature of the data set: Anti-inflammatory activity in C57BL/6 mouse model of DSS-induced ulcerative colitis assessed reduction in TLR2 expression in colonic tissues at 10 to 30 mg/kg, ip qd co-administrated with DSS measured on day 7 post dose. Type of data set: functional, organism-based. In a few lines:
as §6

The species named for data set [14] is Canis lupus familiaris. Kind of data set: Binding affinity to dog GST-tagged GRP94 N41 deletion mutant (69 to 337 residues) expressed in Escherichia coli BL21star (DE3) at 40 uM by NMR based CPMG assay.
Data set [15] deals with Mus musculus. Nature of the data set: Anti-inflammatory activity in ip dosed C57BL/6 mouse model of DSS-induced ulcerative colitis assessed reduction in IL6 levels in colonic tissues co-administrated once daily with DSS measured on day 7 post dose by ELISA. Type of data set: functional, organism-based. In short, it runs like this:
as §3

The target in data set [16] is T1, Heat shock protein HSP 90-alpha. Nature of the data set: Inhibition of HSP90alpha in human PANC1 cells assessed as up-regulation of Hsp70 at 1 to 5 uM after 36 hrs by Western blot analysis. Type of data set: cell-based. In short, it runs like this:
as §1

The test system of data set [17] is Mus musculus. Kind of data set: Subacute toxicity in C57BL/6 mouse assessed as behavioral abnormalities at 30 to 90 mg/kg, ip qd for 2 weeks. It is filed as organism-based. Particulars: in vivo, 336 h.
The test system of data set [18] is Mus musculus. Nature of the data set: Subacute toxicity in C57BL/6 mouse assessed as effect on heart at 30 to 90 mg/kg, ip qd for 2 weeks by hematoxylin and eosin staining analysis. Particulars: in vivo, 336 h. It is filed as organism-based.
A short description of data set [19]: Inhibition of FITC-geldanamycin binding to dog GST-tagged GRP94 N41 deletion mutant (69 to 337 residues) expressed in Escherichia coli BL21star (DE3) after 4 hrs by GM-FITC-based FP assay. Further details: species or system Canis lupus familiaris.
Data set [20] relates to Mus musculus. Nature of the data set: Subacute toxicity in C57BL/6 mouse assessed as effect on lung at 30 to 90 mg/kg, ip qd for 2 weeks by hematoxylin and eosin staining analysis. Type of data set: organism-based. Particulars: in vivo, 336 h.
For data set [21], the system named is Mus musculus. Kind of data set: Subacute toxicity in C57BL/6 mouse assessed as body weight loss at 30 to 90 mg/kg, ip qd for 2 weeks measured every other day. It is filed as organism-based. Particulars: in vivo, 336 h.
For data set [22], the species on record is Canis lupus familiaris. Kind of data set: Binding affinity to dog His-tagged biotinylated GRP94 N41 deletion mutant (69 to 337 residues) expressed in Escherichia coli BL21star (DE3) assessed as dissociation constant by biolayer interferometry. In short, it runs like this:
as §2

Endoplasmin, sequence (P14625 whole entry): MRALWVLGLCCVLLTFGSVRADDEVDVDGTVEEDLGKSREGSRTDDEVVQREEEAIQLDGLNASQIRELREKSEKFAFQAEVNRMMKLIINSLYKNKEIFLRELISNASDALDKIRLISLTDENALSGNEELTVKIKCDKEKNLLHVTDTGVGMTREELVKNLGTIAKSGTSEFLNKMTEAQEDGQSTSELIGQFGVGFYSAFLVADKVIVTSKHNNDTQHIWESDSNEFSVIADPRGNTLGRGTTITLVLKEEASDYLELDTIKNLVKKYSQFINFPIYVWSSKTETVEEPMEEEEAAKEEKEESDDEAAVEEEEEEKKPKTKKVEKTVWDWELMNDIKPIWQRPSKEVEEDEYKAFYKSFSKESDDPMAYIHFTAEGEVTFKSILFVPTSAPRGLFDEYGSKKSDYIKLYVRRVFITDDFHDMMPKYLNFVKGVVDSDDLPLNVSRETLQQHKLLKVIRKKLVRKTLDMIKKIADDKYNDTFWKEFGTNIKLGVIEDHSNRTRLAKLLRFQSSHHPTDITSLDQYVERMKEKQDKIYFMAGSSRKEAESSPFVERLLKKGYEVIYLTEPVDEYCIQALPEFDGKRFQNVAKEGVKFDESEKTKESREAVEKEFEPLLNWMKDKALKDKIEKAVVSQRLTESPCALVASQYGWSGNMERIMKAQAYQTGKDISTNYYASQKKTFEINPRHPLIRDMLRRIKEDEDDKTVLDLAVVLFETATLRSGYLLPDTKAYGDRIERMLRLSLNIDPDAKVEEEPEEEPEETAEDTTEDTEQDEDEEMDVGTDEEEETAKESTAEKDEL

As for `CC(C)c1ccc(-c2ccc(N[C@H]3CC[C@H](O)CC3)c(C(N)=O)c2)cc1`, the “inhibition (INH)” value in [1] and in [16] was “Not Active” in each case. Further, the Activity entry is “Non-Toxic” with Mus musculus [2]; “Dose-dependent effect” in the data set on Mus musculus [4]; “Dose-dependent effect” with Mus musculus [7]; “Non-Toxic” in the data set with Mus musculus [11]; “Non-Toxic” with Mus musculus [12]; “Dose-dependent effect” in the data set with Mus musculus [15]. Besides, the Activity result with Mus musculus [17], with Mus musculus [18], with Mus musculus [20] and in the data set with Mus musculus [21] was “Non-Toxic” throughout. Besides, the affinity in [3], expressed as Kd, was 19.6 nM. Besides, the inhibition result at Endoplasmin is “Dose-dependent effect”. Further, the result with Mus musculus [5], in the data set with Mus musculus [9] and with Mus musculus [10] was inactive. Further, the outcome with Mus musculus [6], with Mus musculus [8], with Mus musculus [13] and in the data set listed under Canis lupus familiaris [14] was Active. In addition, the IC50 (usually the concentration that inhibits the measured activity by half) in data set [19] was 2 nM. Further, in the data set listed under Canis lupus familiaris [22], the K stood at 1.25 ×10⁻² /s.
